≈ marks a conversion by molar mass, not a printed value.
Test system: not listed separately
Test: Drug metabolism in liver microsomes (unknown origin) assessed as compound remaining after 5 mins in presence of NADPH by UPLC analysis
Type: ADME, Microsome
Details: read-out: Drug metabolism
Summary of the method: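 Microsomal metabolic stability; percentage of compound remaining intact measured after 5 min incubation in presence of microsomes.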

remaining at 5 min	Compound
45%	COc1cc(/C=C/C(=O)CC(=O)/C=C/c2ccc(O)c(OC)c2)ccc1O [CURCUMIN]

Test system: not listed separately
Test: Half life in liver microsomes (unknown origin) in presence of NADPH by UPLC analysis
Type: ADME, Microsome
Details: not given

half-life	Compound
13.7 min	COc1cc(/C=C/C(=O)CC(=O)/C=C/c2ccc(O)c(OC)c2)ccc1O [CURCUMIN]

Test system: MDA-MB-231
Test: Potency index, ratio of curcumin IC50 to compound IC50 in human MDA-MB-231 cells
Type: functional
Details: not given
Summary of the method: (§1)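 IC50 came from an MTT viability assay after 24 h compound exposure, with curcumin run as the standard. Values are mean ± SE of three independent experiments. The index is the curcumin IC50 divided by the compound IC50 in the same cell line.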

Compound	Ratio IC50
O=C1/C(=C/c2ccccc2F)CN(C(=S)SCc2cn(Cc3ccccc3F)nn2)C/C1=C\c1ccccc1F	<=8.3
COc1ccc(/C=C2\CN(Cc3cn(Cc4ccccc4F)nn3)C/C(=C\c3ccc(OC)cc3)C2=O)cc1	<=8.3
Cc1ccc(/C=C2\CN(C(=S)SCc3cn(Cc4ccc(F)cc4)nn3)C/C(=C\c3ccc(C)cc3)C2=O)cc1	<=8.3
O=C1/C(=C/c2ccccc2F)CN(Cc2cn(Cc3ccccc3F)nn2)C/C1=C\c1ccccc1F	<=8.3
O=C1/C(=C/c2ccccc2F)CN(C(=S)SCc2cn(Cc3ccc(F)cc3)nn2)C/C1=C\c1ccccc1F	<=8.3

Test system: MDA-MB-231
Test: Cytotoxicity against human MDA-MB-231 cells assessed as decrease in cell viability after 24 hrs by MTT assay
Type: functional, cell-based
Details: MDA-MB-231, 24 h
Summary of the method: (§2)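 Cell viability by MTT after 24 h compound exposure; curcumin as standard. IC50 in µM from three independent experiments, expressed as mean ± SE.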

Compound	IC50
O=C1/C(=C/c2ccccc2F)CN(C(=S)SCc2cn(Cc3ccccc3F)nn2)C/C1=C\c1ccccc1F	57.6 µM
COc1ccc(/C=C2\CN(Cc3cn(Cc4ccccc4F)nn3)C/C(=C\c3ccc(OC)cc3)C2=O)cc1	67.2 µM
Cc1ccc(/C=C2\CN(C(=S)SCc3cn(Cc4ccc(F)cc4)nn3)C/C(=C\c3ccc(C)cc3)C2=O)cc1	45.6 µM
O=C1/C(=C/c2ccccc2F)CN(Cc2cn(Cc3ccccc3F)nn2)C/C1=C\c1ccccc1F	16 µM
COc1cc(/C=C/C(=O)CC(=O)/C=C/c2ccc(O)c(OC)c2)ccc1O [CURCUMIN]	75.3 µM
O=C1/C(=C/c2ccccc2F)CN(C(=S)SCc2cn(Cc3ccc(F)cc3)nn2)C/C1=C\c1ccccc1F	58.8 µM

Test system: PC-3
Test: Cytotoxicity against human PC3 cells assessed as decrease in cell viability after 24 hrs by MTT assay
Type: functional, cell-based
Details: PC-3, 24 h
Summary of the method: as §2

Compound	IC50
O=C1/C(=C/c2ccccc2F)CN(C(=S)SCc2cn(Cc3ccccc3F)nn2)C/C1=C\c1ccccc1F	> 80 µM
COc1ccc(/C=C2\CN(Cc3cn(Cc4ccccc4F)nn3)C/C(=C\c3ccc(OC)cc3)C2=O)cc1	39.9 µM
Cc1ccc(/C=C2\CN(C(=S)SCc3cn(Cc4ccc(F)cc4)nn3)C/C(=C\c3ccc(C)cc3)C2=O)cc1	45.5 µM
O=C1/C(=C/c2ccccc2F)CN(Cc2cn(Cc3ccccc3F)nn2)C/C1=C\c1ccccc1F	19.7 µM
COc1cc(/C=C/C(=O)CC(=O)/C=C/c2ccc(O)c(OC)c2)ccc1O [CURCUMIN]	39 µM
O=C1/C(=C/c2ccccc2F)CN(C(=S)SCc2cn(Cc3ccc(F)cc3)nn2)C/C1=C\c1ccccc1F	> 80 µM

Test system: HEK293
Test: Cytotoxicity against human HEK293 cells assessed as decrease in cell viability after 24 hrs by MTT assay
Type: cell-based
Details: HEK293, 24 h
Summary of the method: as §2

Compound	IC50
COc1ccc(/C=C2\CN(Cc3cn(Cc4ccccc4F)nn3)C/C(=C\c3ccc(OC)cc3)C2=O)cc1	> 100 µM
O=C1/C(=C/c2ccccc2F)CN(Cc2cn(Cc3ccccc3F)nn2)C/C1=C\c1ccccc1F	41.2 µM
COc1cc(/C=C/C(=O)CC(=O)/C=C/c2ccc(O)c(OC)c2)ccc1O [CURCUMIN]	94.1 µM
O=C1/C(=C/c2ccccc2F)CN(C(=S)SCc2cn(Cc3ccc(F)cc3)nn2)C/C1=C\c1ccccc1F	51.3 µM

Test system: not listed separately
Test: Intrinsic clearance in liver microsomes (unknown origin) assessed per mg of protein in presence of NADPH by UPLC analysis
Type: ADME, Microsome
Details: not given

CLint	Compound
101 µL/min/mg	COc1cc(/C=C/C(=O)CC(=O)/C=C/c2ccc(O)c(OC)c2)ccc1O [CURCUMIN]

Test system: not listed separately
Test: Solubility of the compound in distilled water after 24 hrs by HPLC based shake flask method
Type: physicochemical
Details: not given

solubility thermodynamic at 24 h	Compound
0.06 µg/mL (≈ 0.163 µM)	COc1cc(/C=C/C(=O)CC(=O)/C=C/c2ccc(O)c(OC)c2)ccc1O [CURCUMIN]

Test system: DU-145
Test: Potency index, ratio of curcumin IC50 to compound IC50 in human DU145 cells
Type: functional
Details: not given
Summary of the method: as §1

Compound	Ratio IC50
COc1ccc(/C=C2\CN(Cc3cn(Cc4ccccc4F)nn3)C/C(=C\c3ccc(OC)cc3)C2=O)cc1	≤ 9.5
Cc1ccc(/C=C2\CN(C(=S)SCc3cn(Cc4ccc(F)cc4)nn3)C/C(=C\c3ccc(C)cc3)C2=O)cc1	≤ 9.5
O=C1/C(=C/c2ccccc2F)CN(Cc2cn(Cc3ccccc3F)nn2)C/C1=C\c1ccccc1F	≤ 9.5

Test system: 4T1
Test: Potency index, ratio of curcumin IC50 to compound IC50 in mouse 4T1 cells
Type: functional
Details: not given
Summary of the method: as §1

Compound	Ratio IC50
O=C1/C(=C/c2ccccc2F)CN(C(=S)SCc2cn(Cc3ccccc3F)nn2)C/C1=C\c1ccccc1F	<=9.3
COc1ccc(/C=C2\CN(Cc3cn(Cc4ccccc4F)nn3)C/C(=C\c3ccc(OC)cc3)C2=O)cc1	<=9.3
Cc1ccc(/C=C2\CN(C(=S)SCc3cn(Cc4ccc(F)cc4)nn3)C/C(=C\c3ccc(C)cc3)C2=O)cc1	<=9.3
O=C1/C(=C/c2ccccc2F)CN(Cc2cn(Cc3ccccc3F)nn2)C/C1=C\c1ccccc1F	<=9.3
O=C1/C(=C/c2ccccc2F)CN(C(=S)SCc2cn(Cc3ccc(F)cc3)nn2)C/C1=C\c1ccccc1F	<=9.3

Test system: PC-3
Test: Potency index, ratio of curcumin IC50 to compound IC50 in human PC3 cells
Type: functional
Details: not given
Summary of the method: as §1

Compound	Ratio IC50
O=C1/C(=C/c2ccccc2F)CN(Cc2cn(Cc3ccccc3F)nn2)C/C1=C\c1ccccc1F	<=5.7

Test system: DU-145
Test: Cytotoxicity against human DU145 cells assessed as decrease in cell viability after 24 hrs by MTT assay
Type: functional, cell-based
Details: DU-145, 24 h
Summary of the method: as §2

Compound	IC50
O=C1/C(=C/c2ccccc2F)CN(C(=S)SCc2cn(Cc3ccccc3F)nn2)C/C1=C\c1ccccc1F	> 80 µM
COc1ccc(/C=C2\CN(Cc3cn(Cc4ccccc4F)nn3)C/C(=C\c3ccc(OC)cc3)C2=O)cc1	32.6 µM
Cc1ccc(/C=C2\CN(C(=S)SCc3cn(Cc4ccc(F)cc4)nn3)C/C(=C\c3ccc(C)cc3)C2=O)cc1	38.8 µM
O=C1/C(=C/c2ccccc2F)CN(Cc2cn(Cc3ccccc3F)nn2)C/C1=C\c1ccccc1F	10.6 µM
COc1cc(/C=C/C(=O)CC(=O)/C=C/c2ccc(O)c(OC)c2)ccc1O [CURCUMIN]	41 µM
O=C1/C(=C/c2ccccc2F)CN(C(=S)SCc2cn(Cc3ccc(F)cc3)nn2)C/C1=C\c1ccccc1F	35.7 µM

Test system: not listed separately
Test: Elimination rate constant in liver microsomes (unknown origin) assessed as compound remaining measured up to 60 mins by UPLC analysis
Type: ADME, Microsome
Details: not given

k el at 1 h	Compound
0.00085 s⁻¹	COc1cc(/C=C/C(=O)CC(=O)/C=C/c2ccc(O)c(OC)c2)ccc1O [CURCUMIN]

Test system: MCF7
Test: Cytotoxicity against human MCF7 cells assessed as decrease in cell viability after 24 hrs by MTT assay
Type: functional, cell-based
Details: MCF7, 24 h
Summary of the method: as §2

Compound	IC50
O=C1/C(=C/c2ccccc2F)CN(C(=S)SCc2cn(Cc3ccccc3F)nn2)C/C1=C\c1ccccc1F	51.6 µM
COc1ccc(/C=C2\CN(Cc3cn(Cc4ccccc4F)nn3)C/C(=C\c3ccc(OC)cc3)C2=O)cc1	≥ 100 µM
Cc1ccc(/C=C2\CN(C(=S)SCc3cn(Cc4ccc(F)cc4)nn3)C/C(=C\c3ccc(C)cc3)C2=O)cc1	81.6 µM
O=C1/C(=C/c2ccccc2F)CN(Cc2cn(Cc3ccccc3F)nn2)C/C1=C\c1ccccc1F	6 µM
COc1cc(/C=C/C(=O)CC(=O)/C=C/c2ccc(O)c(OC)c2)ccc1O [CURCUMIN]	83.1 µM
O=C1/C(=C/c2ccccc2F)CN(C(=S)SCc2cn(Cc3ccc(F)cc3)nn2)C/C1=C\c1ccccc1F	56.9 µM

Test system: not listed separately
Test: Intrinsic hepatic clearance in liver microsomes (unknown origin) assessed per mg of protein in presence of NADPH by UPLC analysis
Type: ADME, Microsome
Details: read-out: CLH (converted)

CLint scaled	Compound
182 L/h/kg	COc1cc(/C=C/C(=O)CC(=O)/C=C/c2ccc(O)c(OC)c2)ccc1O [CURCUMIN]

Test system: 4T1
Test: Cytotoxicity against mouse 4T1 cells assessed as decrease in cell viability after 24 hrs by MTT assay
Type: functional, cell-based
Details: 4T1, 24 h
Summary of the method: as §2

Compound	IC50
O=C1/C(=C/c2ccccc2F)CN(C(=S)SCc2cn(Cc3ccccc3F)nn2)C/C1=C\c1ccccc1F	30.7 µM
COc1ccc(/C=C2\CN(Cc3cn(Cc4ccccc4F)nn3)C/C(=C\c3ccc(OC)cc3)C2=O)cc1	39.4 µM
Cc1ccc(/C=C2\CN(C(=S)SCc3cn(Cc4ccc(F)cc4)nn3)C/C(=C\c3ccc(C)cc3)C2=O)cc1	29.3 µM
O=C1/C(=C/c2ccccc2F)CN(Cc2cn(Cc3ccccc3F)nn2)C/C1=C\c1ccccc1F	6.5 µM
COc1cc(/C=C/C(=O)CC(=O)/C=C/c2ccc(O)c(OC)c2)ccc1O [CURCUMIN]	49.4 µM
O=C1/C(=C/c2ccccc2F)CN(C(=S)SCc2cn(Cc3ccc(F)cc3)nn2)C/C1=C\c1ccccc1F	9.9 µM

— ChEMBL document CHEMBL4477254, “Synthesis and biological evaluation of some novel triazole hybrids of curcumin mimics and their selective anticancer activity against breast and prostate cancer cell lines” (Bioorg Med Chem Lett, 2016)
